Measured values as given in ChEMBL document CHEMBL1148762, “Lysosome and HER3 (ErbB3) selective anticancer agent kahalalide F: semisynthetic modifications and antifungal lead-exploration studies” (J Med Chem, 2007).
≈ marks a conversion by molar mass, not a printed value. Calls of active or inactive are those of the source. The calls are words filed in the database; no cut-off is given here.

How the values were obtained:
Candida albicans = test: Antimicrobial activity against Candida albicans ATCC 90028; format: functional, organism-based
[1] = test system: Mycobacterium intracellulare; test: Antimicrobial activity against Mycobacterium intracellular ATCC 23068; format: functional, organism-based
Aspergillus fumigatus = test: Antimicrobial activity against Aspergillus fumigatus ATCC 90906; format: functional, organism-based
Cryptococcus neoformans = test: Antimicrobial activity against Cryptococcus neoformans ATCC 90113; format: functional, organism-based
Leishmania donovani = test: Antiparasitic activity against Leishmania donovani; format: functional, organism-based
[2] = test system: Mycobacterium tuberculosis; test: Antibacterial activity against Mycobacterium tuberculosis H37Rv by micro plate alamar blue assay; format: functional
[3] = test system: Mycobacterium tuberculosis; test: Antibacterial activity against Mycobacterium tuberculosis H37Rv at 16 ug/mL by micro plate alamar blue assay; format: functional
In short: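 M. tuberculosis H37Rv ATCC 27294 grown in BACTEC 12B medium; microplate Alamar blue assay (MABA). Primary screen at a single concentration of 16 µg/mL, read as percent inhibition.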

Fusarium proliferatum = test: Fungistatic activity against Fusarium proliferatum at 30 uM after 72 hrs by microtiter plate assay; format: functional, organism-based
In short: (§1)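 Conidia come from 7-day potato dextrose agar cultures, filtered and set photometrically (625 nm) to 3 × 10^5 conidia/mL. They are exposed to compound at 30 µM in 96-well microdilution broth at 24 ± 1 °C under a 12 h photoperiod. After 72 h, 20 µL per well is subcultured on drug-free potato dextrose agar at 28 °C for 3 days. No regrowth is scored fungicidal; regrowth is scored fungistatic.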

Fusarium oxysporum = test: Fungistatic activity against Fusarium oxysporum at 30 uM after 72 hrs by microtiter plate assay; format: functional, organism-based; in short: as §1
Fusarium solani = test: Fungicidal activity against Fusarium solani at 30 uM after 72 hrs by microtiter assay; format: functional, organism-based
In short: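 After 72 h of microtiter broth exposure at 30 µM, 20 µL from each well was plated onto compound-free potato dextrose agar and incubated 3 days at 28 °C. No regrowth was scored fungicidal; regrowth was scored fungistatic.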

For `C/C=C1\NC(=O)[C@H](Cc2ccccc2)NC(=O)[C@@H](C(C)C)NC(=O)[C@@H]([C@@H](C)CC)NC(=O)[C@H](NC(=O)[C@H](NC(=O)[C@H](CCCNCc2cccs2)NC(=O)[C@H]2CCCN2C(=O)[C@H](NC(=O)[C@@H](NC(=O)[C@@H](NC(=O)[C@H](NC(=O)CCCC(C)C)C(C)C)[C@@H](C)O)C(C)C)C(C)C)[C@@H](C)CC)[C@@H](C)OC(=O)[C@H](C(C)C)NC1=O`, the IC50 (Candida albicans) was 3.81 µM, the IC50 [1] was 12 µM and the IC50 (Aspergillus fumigatus) was 3.22 µM. It also gave an IC50 (Cryptococcus neoformans) of 1910 nM and an IC50 (Leishmania donovani) of 17 µg/mL (≈ 10.8 µM).

For `C/C=C1\NC(=O)[C@H](Cc2ccccc2)NC(=O)[C@@H](C(C)C)NC(=O)[C@@H]([C@@H](C)CC)NC(=O)[C@H](NC(=O)[C@H](NC(=O)[C@H](CCCN(CCCCCC)CCCCCC)NC(=O)[C@H]2CCCN2C(=O)[C@H](NC(=O)[C@@H](NC(=O)[C@@H](NC(=O)[C@H](NC(=O)CCCC(C)C)C(C)C)[C@@H](C)O)C(C)C)C(C)C)[C@@H](C)CC)[C@@H](C)OC(=O)[C@H](C(C)C)NC1=O`, the MFC (Candida albicans) was > 20 µM, the MIC (Candida albicans) was > 20 µM and the MIC [2] was 9.4 µg/mL (≈ 5.71 µM). For the same compound, the MBC [1] was > 20 µM, the MIC [1] was > 20 µM and the MFC (Aspergillus fumigatus) was > 20 µM. For the same compound, the MIC (Aspergillus fumigatus) was > 20 µM, the MFC (Cryptococcus neoformans) was > 20 µM and the MIC (Cryptococcus neoformans) was > 20 µM. The inhibition at 16 µg/mL [3] was 91%.

In the case of `CO[C@H]1/C=C/O[C@@]2(C)Oc3c(C)c(O)c4c(O)c(c(/C=N/N5CCN(C)CC5)c(O)c4c3C2=O)NC(=O)/C(C)=C\C=C\[C@H](C)[C@H](O)[C@@H](C)[C@@H](O)[C@@H](C)[C@H](OC(C)=O)[C@@H]1C` [RIFAMPIN], the MIC [2] is reported as 0.08 µg/mL (≈ 0.0972 µM) and the inhibition at 16 µg/mL [3] is reported as 93%.

In the case of `C/C=C1\NC(=O)[C@H](Cc2ccccc2)NC(=O)[C@@H](C(C)C)NC(=O)[C@@H]([C@@H](C)CC)NC(=O)[C@H](NC(=O)[C@H](NC(=O)[C@H](CCCNCCCCCC)NC(=O)[C@H]2CCCN2C(=O)[C@@H](NC(=O)[C@H](NC(=O)[C@H](NC(=O)[C@@H](NC(=O)CCCC(C)C)C(C)C)[C@H](C)O)C(C)C)C(C)C)[C@@H](C)CC)[C@@H](C)OC(=O)[C@H](C(C)C)NC1=O`, the Activity (Fusarium proliferatum) is reported as “Active”, the Activity (Fusarium oxysporum) is reported as “Active” and the Activity (Fusarium solani) is reported as “Active”.
